According to ChEMBL document CHEMBL4406880, “Design, synthesis, and bioactivity of dihydropyrimidine derivatives as kinesin spindle protein inhibitors” (Bioorg Med Chem, 2019):

What was measured:
Format in all cases: functional
SR = test: Growth inhibition of human SR cells incubated for 48 hrs by sulforhodamine B assay
Summary of the method: (§1)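 NCI-60 five-dose SRB assay. Cells were exposed for 48 h to tenfold dilutions of 0.01, 0.1, 1, 10 and 100 µM, in RPMI 1640 with 5% FBS. Plates fixed with TCA at the time of drug addition served as the time-zero reference. GI50 is the concentration giving a 50% reduction in net growth. TGI is total growth inhibition. LC50 is a net 50% loss of the initial cells.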

NCI-H23 = test: Growth inhibition of human NCI-H23 cells incubated for 48 hrs by sulforhodamine B assay; details: NCI-H23, 48 h
Summary of the method: (§2)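 NCI-60 five-dose SRB assay in RPMI 1640 with 5% FBS, 37 °C, 5% CO2. Compound given at five tenfold dilutions, 0.01–100 µM, for 48 h. Adherent cells fixed with TCA, suspension cells with 16% final TCA. Bound SRB read at 515 nm and growth calculated against time-zero and untreated controls. GI50 taken from dose–response curves as the concentration giving a 50% decrease in net cell growth.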

HCT-15 = test: Growth inhibition of human HCT15 cells incubated for 48 hrs by sulforhodamine B assay; details: HCT-15, 48 h
Summary of the method: (§3)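 NCI-60 five-dose mode: five tenfold dilutions (0.01, 0.1, 1, 10, 100 µM) are applied for 48 h to cells in RPMI 1640 with 5% FBS at 37 °C. Endpoint is TCA fixation with sulforhodamine B read at 515 nm. % growth comes from the 0 h and control absorbances. GI50 is the concentration giving a 50% reduction in net cell growth.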

OVCAR-4 [1] = test: Growth inhibition of human OVCAR4 cells incubated for 48 hrs by sulforhodamine B assay; details: OVCAR-4, 48 h; summary of the method: as §2
RXF 393 = test: Growth inhibition of human RXF393 cells incubated for 48 hrs by sulforhodamine B assay; details: RXF 393, 48 h; summary of the method: as §1
SNB-75 = test: Cell cycle arrest in human SNB75 cells assessed as accumulation in preG1 phase at 2 uM incubated for 24 hrs by propidium iodide based flow cytometry (reference value: 1.85 %)
Summary of the method: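 SNB-75 cells were exposed to 2 µM for 24 h at 37 °C, 5% CO2, then washed with PBS and fixed in 70% ethanol on ice for 15 min. They were stained 1 h at room temperature with 50 µg/mL propidium iodide, 0.1 mg/mL RNase A and 0.05% Triton X-100. DNA content was read by flow cytometry to give the % of cells in pre-G1, G0/G1, S and G2/M.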

HOP-92 [2] = test: Growth inhibition of human HOP92 cells assessed as cell viability at 100 uM incubated for 48 hrs by sulforhodamine B assay; details: HOP-92, 48 h, read-out: Activity
MOLT-4 = test: Growth inhibition of human MOLT4 cells assessed as cell viability at 100 uM incubated for 48 hrs by sulforhodamine B assay; details: MOLT-4, 48 h, read-out: Activity
SF-268 = test: Growth inhibition of human SF268 cells assessed as cell viability at 1 uM incubated for 48 hrs by sulforhodamine B assay; details: SF-268, 48 h, read-out: Activity
NCI-H522 = test: Growth inhibition of human NCI-H522 cells assessed as cell viability at 1 uM incubated for 48 hrs by sulforhodamine B assay; details: NCI-H522, 48 h, read-out: Activity
HOP-92 [3] = test: Growth inhibition of human HOP92 cells assessed as cell viability at 1 uM incubated for 48 hrs by sulforhodamine B assay; details: HOP-92, 48 h, read-out: Activity
MDA-MB-231 = test: Growth inhibition of human MDA-MB-231 cells assessed as cell viability at 0.1 uM incubated for 48 hrs by sulforhodamine B assay; details: MDA-MB-231, 48 h, read-out: Activity
786-0 = test: Growth inhibition of human 786-0 cells assessed as cell viability at 0.1 uM incubated for 48 hrs by sulforhodamine B assay; details: 786-0, 48 h, read-out: Activity; summary of the method: as §3
OVCAR-4 [4] = test: Growth inhibition of human OVCAR4 cells assessed as cell viability at 0.1 uM incubated for 48 hrs by sulforhodamine B assay; details: OVCAR-4, 48 h, read-out: Activity
IGROV-1 = test: Growth inhibition of human IGROV1 cells assessed as cell viability at 0.1 uM incubated for 48 hrs by sulforhodamine B assay; details: IGROV-1, 48 h, read-out: Activity
HCT-116 = test: Growth inhibition of human HCT116 cells assessed as cell viability at 0.1 uM incubated for 48 hrs by sulforhodamine B assay; details: HCT-116, 48 h, read-out: Activity
HOP-62 = test: Growth inhibition of human HOP62 cells assessed as cell viability at 0.1 uM incubated for 48 hrs by sulforhodamine B assay; details: HOP-62, 48 h, read-out: Activity
CCRF-CEM = test: Growth inhibition of human CCRF-CEM cells assessed as cell viability at 0.1 uM incubated for 48 hrs by sulforhodamine B assay; details: read-out: Activity
PC-3 = test: Growth inhibition of human PC3 cells assessed as cell viability at 0.001 uM incubated for 48 hrs by sulforhodamine B assay relative to control; details: PC-3, 48 h, read-out: Activity
CAKI-1 = test: Growth inhibition of human Caki1 cells assessed as cell viability at 0.001 uM incubated for 48 hrs by sulforhodamine B assay relative to control; details: CAKI-1, 48 h, read-out: Activity
OVCAR-3 = test: Growth inhibition of human OVCAR3 cells assessed as cell viability at 0.001 uM incubated for 48 hrs by sulforhodamine B assay relative to control; details: OVCAR-3, 48 h, read-out: Activity
HL-60(TB) = test: Growth inhibition of human HL-60(TB) cells assessed as cell viability at 0.001 uM incubated for 48 hrs by sulforhodamine B assay relative to control; details: HL-60, 48 h, read-out: Activity
[5] = read-out: LC50 (the source's name)
[6] = read-out: pLC50 (the source's name) (converted)

CC1=C(C(=O)OCc2ccccc2)C(c2ccc3c(c2)OCO3)n2c(nc3ccccc32)N1 (racemic)
GI50 (SR; read-out: GI50): 1.71 µM
CC50 (SR; [5]): > 100 µM
TGI (SR; read-out: TGI): > 100 µM
GI50 (SR; read-out: pGI50 (converted)): 1.7 µM
CC50 (SR; [6]): > 100 µM
TGI (SR; read-out: pTGI): > 100 µM
GI50 (NCI-H23; read-out: GI50): 31.8 µM
LC50 (NCI-H23; read-out: LC50): > 100 µM
TGI (NCI-H23; read-out: TGI): > 100 µM
GI50 (NCI-H23; read-out: pGI50 (converted)): 31.6 µM
LC50 (NCI-H23; read-out: pLC50 (converted)): > 100 µM
TGI (NCI-H23; read-out: pTGI): > 100 µM
GI50 (HCT-15; read-out: GI50): 0.37 µM
LC50 (concentration causing 50% net cell kill) (HCT-15; read-out: LC50): > 100 µM
TGI (HCT-15; read-out: TGI): > 100 µM
GI50 (HCT-15; read-out: pGI50 (converted)): 0.372 µM
LC50 (concentration causing 50% net cell kill) (HCT-15; read-out: pLC50 (converted)): > 100 µM
TGI (HCT-15; read-out: pTGI): > 100 µM
GI50 (OVCAR-4 [1]; read-out: GI50): 13.3 µM
CC50 (OVCAR-4 [1]; [5]): > 100 µM
TGI (OVCAR-4 [1]; read-out: TGI): > 100 µM
GI50 (OVCAR-4 [1]; read-out: pGI50 (converted)): 13.2 µM
CC50 (OVCAR-4 [1]; [6]): > 100 µM
TGI (OVCAR-4 [1]; read-out: pTGI): > 100 µM
GI50 (RXF 393; read-out: GI50): 0.31 µM
CC50 (RXF 393; [5]): > 100 µM
TGI (RXF 393; read-out: TGI): > 100 µM
GI50 (RXF 393; read-out: pGI50 (converted)): 0.302 µM
CC50 (RXF 393; [6]): > 100 µM
TGI (RXF 393; read-out: pTGI): > 100 µM
Activity (SNB-75): 24.82%
viability at 100 µM (HOP-92 [2]): 53%
viability at 100 µM (MOLT-4): 33%
viability at 1 µM (SF-268): 32%
viability at 1 µM (NCI-H522): 3%
viability at 1 µM (HOP-92 [3]): 41%
viability at 0.1 µM (MDA-MB-231): 98%
viability at 0.1 µM (786-0): 97%
viability at 0.1 µM (OVCAR-4 [4]): 90%
viability at 0.1 µM (IGROV-1): 93%
viability at 0.1 µM (HCT-116): 100%
viability at 0.1 µM (HOP-62): 96%
viability at 0.1 µM (CCRF-CEM): 98%
viability at 0.001 µM (PC-3): 89%
viability at 0.001 µM (CAKI-1): 83%
viability at 0.001 µM (OVCAR-3): 95%
viability at 0.001 µM (HL-60(TB)): 95%
